Data from ChEMBL document CHEMBL3352107, “Development of radamide analogs as Grp94 inhibitors” (Bioorg Med Chem, 2014).
Activity calls are given as the source filed them. No cut-off for these calls is given here.

Tests used:
[1] = molecular target: Endoplasmin (Homo sapiens) (UniProt P14625); test: Inhibition of recombinant Grp94 (unknown origin) assessed as tracer bound at 25 uM after 24 hrs by fluorescence polarization assay relative to control; design: scale not given: the % may be the effect or the level left
Sequence of Endoplasmin (Homo sapiens) (P14625 whole entry, canonical isoform): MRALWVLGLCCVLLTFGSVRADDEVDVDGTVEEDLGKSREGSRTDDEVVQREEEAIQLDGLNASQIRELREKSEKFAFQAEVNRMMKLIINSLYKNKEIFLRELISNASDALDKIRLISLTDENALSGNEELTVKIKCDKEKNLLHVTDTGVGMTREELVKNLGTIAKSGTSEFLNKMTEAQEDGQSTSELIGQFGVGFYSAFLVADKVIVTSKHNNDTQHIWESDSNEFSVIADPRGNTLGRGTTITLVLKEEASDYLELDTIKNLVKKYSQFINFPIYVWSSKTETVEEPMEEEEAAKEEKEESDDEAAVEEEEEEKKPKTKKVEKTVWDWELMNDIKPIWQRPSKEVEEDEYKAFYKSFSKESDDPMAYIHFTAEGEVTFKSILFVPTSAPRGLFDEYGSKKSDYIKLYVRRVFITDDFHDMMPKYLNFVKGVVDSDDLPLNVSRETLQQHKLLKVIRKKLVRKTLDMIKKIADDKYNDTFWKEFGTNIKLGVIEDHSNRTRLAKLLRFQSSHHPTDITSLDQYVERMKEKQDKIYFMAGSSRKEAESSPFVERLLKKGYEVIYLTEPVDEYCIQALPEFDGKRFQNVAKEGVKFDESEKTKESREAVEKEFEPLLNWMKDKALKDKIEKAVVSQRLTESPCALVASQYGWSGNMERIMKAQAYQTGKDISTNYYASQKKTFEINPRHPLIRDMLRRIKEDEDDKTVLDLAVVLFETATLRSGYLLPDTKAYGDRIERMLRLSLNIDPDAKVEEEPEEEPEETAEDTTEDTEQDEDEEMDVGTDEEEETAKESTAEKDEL
How it was run: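 Single-point screen at 25 μM. Recombinant cGrp94 (10 nM) and FITC-geldanamycin tracer (6 nM) incubated 24 h at 4°C with rocking in HEPES pH 7.3 buffer containing molybdate, DTT, NP-40 and BGG (1% DMSO). Polarization read at 485/528 nm. Percent tracer bound scaled between DMSO mP (100%) and free tracer mP (0%). Geldanamycin 50 nM was the positive control. Triplicate.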

[2] = molecular target: Endoplasmin (Homo sapiens) (UniProt P14625); test: Inhibition of Gpr94 in human RPMI18226 cells assessed as decrease in IGF-II secretion at 0.25 to 2 fold antiproliferative IC50 concentration by Western blot analysis; assay type: cell-based
How it was run: (§1)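 Cells plated in 6-well plates and exposed 24 h to high and low compound concentrations, 15 μM radicicol, or DMSO only (0.25% DMSO final). Lysed in MPER with protease inhibitors on ice and clarified at 4°C. Protein measured by BCA. 20 μg per lane run reducing on SDS-PAGE, blotted to PVDF and probed with specific antibodies, HRP secondary, chemiluminescence. For IGF-II, medium volumes normalized to equal actin were blotted.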

[3] = molecular target: Heat shock protein HSP 90-alpha (Homo sapiens) (UniProt P07900); test: Inhibition of Hsp90alpha in human RPMI18226 cells assessed as cyclin D1 degradation at 0.5 to 5 fold antiproliferative IC50 concentration by Western blot analysis; assay type: cell-based; how it was run: as §1
[4] = molecular target: Endoplasmin (Homo sapiens) (UniProt P14625); test: Inhibition of Gpr94 in human MDA-MB-231 cells assessed as decrease in IGF-II secretion at 1 to 10 uM by Western blot analysis; assay type: cell-based; how it was run: as §1
[5] = molecular target: Endoplasmin (Homo sapiens) (UniProt P14625); test: Binding affinity to Gpr94 in human MDA-MB-231 cells assessed as conformational change using 9G10 antibody by immunoblotting analysis; assay type: cell-based
How it was run: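 MDA-MB-231 cells treated overnight at 10 μM (high) or 1 μM (low). Radicicol 15 μM was the positive control and DMSO the negative control. Detergent lysates immunoprecipitated with the conformation-specific anti-Grp94 antibody 9G10, which recognizes only open, unliganded Grp94, on protein G magnetic beads. Precipitates immunoblotted for Grp94.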

[6] = molecular target: Endoplasmin (Homo sapiens) (UniProt P14625); test: Binding affinity to Gpr94 in human RPMI18226 cells using 9G10 antibody by immunoblotting analysis; assay type: cell-based
How it was run: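 Radicicol 15 μM was the positive control and DMSO the negative control. Detergent lysates pulled down with conformation-specific anti-Grp94 antibody 9G10 on protein G magnetic beads, then immunoblotted for Grp94.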

MDA-MB-231 [7] = test: Antiproliferative activity against human MDA-MB-231 cells after 72 hrs by MTS/PMS proliferation assay; assay type: functional, cell-based; conditions: MDA-MB-231, 72 h
How it was run: (§2)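 Cells kept in RPMI1640 (RPMI 8226) or DMEM (MDA-MB-231) with nonessential amino acids, 2 mM L-glutamine, penicillin/streptomycin and 10% FBS at 37°C, 5% CO2. Seeded at 2000/well, attached overnight, then given compound across a concentration range in 1% DMSO final for 72 h. Viable cells read by MTS/PMS. 1% DMSO wells set as 100%. IC50 from separate triplicate experiments.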

[8] = molecular target: Heat shock protein HSP 90-alpha (Homo sapiens) (UniProt P07900); test: Inhibition of Hsp90alpha in human MDA-MB-231 cells assessed as cyclin D1 degradation at 60 uM by Western blot analysis; assay type: cell-based; how it was run: as §1
[9] = molecular target: Heat shock protein HSP 90-alpha (Homo sapiens) (UniProt P07900); test: Inhibition of Hsp90alpha in human RPMI18226 cells assessed as Akt degradation at 0.5 to 5 fold antiproliferative IC50 concentration by Western blot analysis; assay type: cell-based; how it was run: as §1
[10] = molecular target: Heat shock protein HSP 90-alpha (Homo sapiens) (UniProt P07900); test: Inhibition of Hsp90alpha in human MDA-MB-231 cells assessed as Akt degradation at 60 uM by Western blot analysis; assay type: cell-based; how it was run: as §1
[11] = Antiproliferative activity against human RPMI18226 cells after 72 hrs by MTS/PMS proliferation assay; assay type: functional, cell-based; conditions: RPMI18226, 72 h; how it was run: as §2
MDA-MB-231 [12] = test: Cytotoxicity against human MDA-MB-231 cells at 2.5 to 25 uM after 24 hrs; assay type: cell-based; conditions: mda-mb-231, 24 h
MDA-MB-231 [13] = test: Inhibition of cell migration in human MDA-MB-231 cells assessed as reduction of cell migrated into scratched area after 16 to 24 hrs by wound healing assay; assay type: functional, cell-based
How it was run: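 Cells seeded at 200000/well and grown 24 h to a confluent monolayer at 37°C, 5% CO2. Each well scratched with a sterile pipet tip and photographed at 0 h. Compound added at 2.5 up to 25 μM (0.25% DMSO final). Migration into the wound photographed at 16 and 24 h. Quadruplicate wells on two different days.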

[14] = molecular target: Endoplasmin (Homo sapiens) (UniProt P14625); test: Inhibition of recombinant Grp94 (unknown origin) assessed as tracer bound at 25 uM after 24 hrs by fluorescence polarization assay relative to HSP90alpha (unknown origin)
How it was run: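 Compounds at 25 μM incubated 24 h with either cGrp94 or Hsp90α plus FITC-geldanamycin tracer (1% DMSO) to compare the two isoforms. Fluorescence polarization gave percent tracer bound, with DMSO as 100% and free tracer as 0%. Geldanamycin 50 nM was the positive control. Triplicate.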

SMILES: COC(=O)c1c(O)cc(O)c(Cl)c1CCC(=O)Nc1ccccc1N
- Activity [1]: 20.5%

SMILES: COC(=O)c1c(O)cc(O)c(Cl)c1CCC(=O)Nc1ncccc1Cl
- Activity [1]: 9.8%

SMILES: COC(=O)c1c(O)cc(O)c(Cl)c1CCC(=O)Nc1ccccc1C(F)(F)F
- Activity [1]: 13.4%

SMILES: COC(=O)c1c(O)cc(O)c(Cl)c1CCC(=O)Nc1ccc(N)cc1
- Activity [1]: 15.7%

SMILES: COC(=O)c1c(O)cc(O)c(Cl)c1CCC(=O)N(c1ccccc1)C(C)C
- Activity [1]: 30.2%

SMILES: COC(=O)c1c(O)cc(O)c(Cl)c1CCC(=O)Nc1cccnc1
- Activity [1]: 14.9%

SMILES: COC(=O)c1c(O)cc(O)c(Cl)c1CCC(=O)Nc1cccc(F)c1
- Activity [1]: 11%

SMILES: COC(=O)c1c(O)cc(O)c(Cl)c1CCC(=O)Nc1ccc(O)cc1
- Activity [1]: 6.5%

SMILES: COC(=O)c1c(O)cc(O)c(Cl)c1CCC(=O)N(O)c1ccccc1
- Activity [1]: 2.5%

SMILES: COC(=O)c1c(O)cc(O)c(Cl)c1CCC(=O)Nc1cccc(Cl)c1Br
- Activity [1]: 24.9%

SMILES: COC(=O)c1c(O)cc(O)c(Cl)c1CCC(=O)Nc1cccc(C(F)(F)F)c1
- Activity [1]: 39.4%

SMILES: COC(=O)c1c(O)cc(O)c(Cl)c1CCC(=O)Nc1ccc(C)cc1
- Activity [1]: 18.7%

SMILES: COC(=O)c1c(O)cc(O)c(Cl)c1CCC(=O)Nc1ccc(Br)c(Cl)c1
- Activity [1]: 71.4%

SMILES: COC(=O)c1c(O)cc(O)c(Cl)c1CCC(=O)Nc1cncnc1
- Activity [1]: 11.6%

SMILES: COC(=O)c1c(O)cc(O)c(Cl)c1CCC(=O)Nc1ccccn1
- inhibition [2]: Active
- inhibition [3]: inactive
- inhibition [4]: Active
- Activity [5]: Dose-dependent effect
- Activity [6]: Dose-dependent effect
- Activity [1]: 1%
- IC50 (MDA-MB-231 [7]): 12 µM
- inhibition [8]: inactive
- inhibition [9]: inactive
- inhibition [10]: inactive
- IC50 [11]: 9.12 µM
- Activity (MDA-MB-231 [12]): Non-toxic
- inhibition (MDA-MB-231 [13]): Dose-dependent effect

SMILES: COC(=O)c1c(O)cc(O)c(Cl)c1CCC(=O)Nc1ncc(Br)s1
- Activity [1]: 27.7%

SMILES: COC(=O)c1c(O)cc(O)c(Cl)c1CCC(=O)Nc1ccccc1I
- Activity [1]: 7.9%

SMILES: COC(=O)c1c(O)cc(O)c(Cl)c1CCC(=O)NC1CCCCC1
- Activity [1]: 26.1%

SMILES: COC(=O)c1c(O)cc(O)c(Cl)c1CCC(=O)Nc1ccc(C#N)cc1
- Activity [1]: 5.4%

SMILES: COC(=O)c1c(O)cc(O)c(Cl)c1CCC(=O)Nc1cnncn1
- Activity [1]: 19.5%

SMILES: COC(=O)c1c(O)cc(O)c(Cl)c1CCC(=O)Nc1ncc(Cl)s1
- Activity [1]: 22.4%

SMILES: COC(=O)c1c(O)cc(O)c(Cl)c1CCC(=O)Nc1cc(Cl)ccn1
- Activity [1]: 7.7%

SMILES: COC(=O)c1c(O)cc(O)c(Cl)c1CCC(=O)Nc1ccc(Cl)cc1
- Activity [1]: 15.7%

SMILES: COC(=O)c1c(O)cc(O)c(Cl)c1CCC(=O)Nc1ccccc1O
- Activity [1]: 18%

SMILES: COC(=O)c1c(O)cc(O)c(Cl)c1CCC(=O)Nc1cccc(O)c1
- Activity [1]: 3.5%

SMILES: COC(=O)c1c(O)cc(O)c(Cl)c1CCC(=O)Nc1ccc(C(C)C)cc1
- Activity [1]: 59%

SMILES: COC(=O)c1c(O)cc(O)c(Cl)c1CCC(=O)Nc1cccc(Cl)c1
- Ratio [14]: 25
- Activity [1]: 0.1%

SMILES: COC(=O)c1c(O)cc(O)c(Cl)c1CCC(=O)Nc1ccc(F)cc1
- Activity [1]: 10.9%

SMILES: COC(=O)c1c(O)cc(O)c(Cl)c1CCC(=O)NCc1ccccc1
- Activity [1]: 65.8%

SMILES: COC(=O)c1c(O)cc(O)c(Cl)c1CCC(=O)Nc1cnccn1
- Activity [1]: 16.6%

SMILES: COC(=O)c1c(O)cc(O)c(Cl)c1CCC(=O)Nc1cccc(-c2ccccc2)c1
- Activity [1]: 46.8%

SMILES: COC(=O)c1c(O)cc(O)c(Cl)c1CCC(=O)Nc1ccccc1OC
- Activity [1]: 16.1%
